Measured values reported in ChEMBL document CHEMBL1132585, “New N-(pyridin-4-yl)-(indol-3-yl)acetamides and propanamides as antiallergic agents” (J Med Chem, 1999).
The source made the active and inactive calls. The rule behind the calls is not given here.

What was measured:
Mus musculus [1] = species on record: Mus musculus; assay: Percent inhibition of anti-CD3 mAb stimulated interleukin-4 release from […] by 10 uM; format: functional
Procedure, shortened: (§1)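 D10.G4.1 Th-2 cells (4 × 10⁴/well) in medium without Rat T-STIM for 3.5 h, then exposed to drug at 10 µM for 30 min and stimulated with anti-CD3 mAb (final 1:100) for 16 h. IL-4 or IL-5 content of the supernatant is read against solvent control. Mean of three experiments, each run in duplicate.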

Mus musculus [2] = species on record: Mus musculus; assay: Percent inhibition of anti-CD3 mAb stimulated interleukin-5 release from […] by 10 uM; format: functional; procedure, shortened: as §1
Rattus norvegicus [3] = species on record: Rattus norvegicus; assay: Inhibition of histamine release in rat mast cells; format: functional, cell-based
Mus musculus [4] = species on record: Mus musculus; assay: Percent inhibition of anti-CD3 mAb stimulated interleukin-4 release from mice splenocytes by 10 uM compound; format: functional
Mus musculus [5] = species on record: Mus musculus; assay: Compound was evaluated for IL 5 production inhibition from mice splenocytes stimulated by anti-CD3 mAb; format: functional
Procedure, shortened: (§2)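 Th-2 clone D10.G4.1, restimulated with conalbumin (100 µg/mL) plus mitomycin C-treated AKR/J splenocytes as antigen-presenting cells, thawed and grown 3 days with Rat T-STIM. Cells at 4 × 10⁴/well, 3.5 h without T-STIM, drug 30 min (DMSO ≤0.1%). Stimulated with anti-CD3 mAb (final 1:100) for 16 h; IL-4 or IL-5 measured in supernatant. IC50 estimated over a concentration range.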

Mus musculus [6] = species on record: Mus musculus; assay: Compound was evaluated for IL 4 production inhibition from mice splenocytes stimulated by anti-CD3 mAb; format: functional; procedure, shortened: as §2
Mus musculus [7] = species on record: Mus musculus; assay: Compound was evaluated for IL 5 production inhibitio from mice splenocytes stimulated by anti-CD3 mAb; format: functional; procedure, shortened: as §2
Rattus norvegicus [8] = assay: Compound was evaluated in vivo for inhibition of Ovalbumin induced rhinitis in anesthetized rats after topical administration (nasal perfusion).; format: functional, organism-based
Procedure, shortened: (§3)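 Male Brown Norway rats sensitized ip with OVA 0.5 mg/kg + Al(OH)₃ 7.5 mg/kg, used on day 20-21 under thiopental (50 mg/kg ip). Nasal cavity perfused with PBS; drug given by 30 min topical perfusion in PBS, iv 30 min or po 60 min before OVA challenge.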

Rattus norvegicus [9] = species on record: Rattus norvegicus; assay: Inhibition of tetraethylammonium chloride(TEA)-induced acetylcholine hyperactivity in rat tracheal segments by the compound.; format: functional; details: Trachea
Procedure, shortened: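 Male Wistar rat tracheal rings in Krebs-Henseleit at 37 °C, 1 g preload, isotonic. Acetylcholine cumulative curves run alone, with TEA (10 mM, 30 min), and with drug (30 min before TEA) plus TEA. Percent inhibition of hyperreactivity taken from contraction at 100 µM acetylcholine, 3-5 preparations; screening at 30 µM, and IC50 by regression from 3-4 concentrations if inhibition exceeds 50%.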

Cavia porcellus [10] = assay: Inhibition of Late Phase Eosinophilia in Bronchoalveolar Lavage (BAL) of Guinea Pigs 4 hr after peroral administration at a dose of 30 mg/kg.; format: functional; details: route oral
Procedure, shortened: (§4)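 Male Dunkin-Hartley guinea pigs sensitized ip with OVA 20 µg + Al(OH)₃ 20 mg on two consecutive days; 14 days later mepyramine 10 mg/kg ip given before aerosol OVA challenge (5 mg/mL nebulized). Drug given ip or by oral gavage 2 h before or 4 h after challenge.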

Cavia porcellus [11] = assay: Inhibition of Late Phase Eosinophilia in Bronchoalveolar Lavage (BAL) of Guinea Pigs 4 hr after intraperitoneal administration at a dose 5 mg/kg.; format: functional; details: ip; procedure, shortened: as §4
Cavia porcellus [12] = assay: Inhibition of Late Phase Eosinophilia in Bronchoalveolar Lavage (BAL) of Guinea Pigs 2 hr after peroral administration at a dose of 30 mg/kg.; format: functional; details: route oral; procedure, shortened: as §4
Rattus norvegicus [13] = assay: Compound was evaluated in vivo for inhibition of Ovalbumin induced rhinitis in anesthetized rats 60 min after peroral administration.; format: functional; details: po, 1 h, read-out: ID50 (the source's name); procedure, shortened: as §3
Cavia porcellus [14] = species on record: Cavia porcellus; assay: Inhibition of Carbachol-induced contraction of guinea pig trachea by the compound at a concentration of 100 uM.; format: functional
Procedure, shortened: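 Guinea pig tracheal spirals in Tyrode solution at 37 °C, carbogen, isotonic 2 g preload. Contracted with carbachol 0.164 µM until stable; after isoprenaline relaxation and washout, carbachol re-applied and test compound added cumulatively. Relaxation calculated as a percentage at each concentration.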

Rattus norvegicus [15] = assay: Compound was evaluated in vivo for inhibition of Ovalbumin induced rhinitis in anesthetized rats 30 min after intravenous administration.; format: functional; details: 0.5 h, read-out: ID50 (the source's name); procedure, shortened: as §3
Cavia porcellus [16] = assay: Inhibition of Late Phase Eosinophilia in Bronchoalveolar Lavage (BAL) of Guinea Pigs 2 hr after intraperitoneal administration at a dose of 10 mg/kg.; format: functional; details: ip; procedure, shortened: as §4

Row | IC50 (Rattus norvegicus [3]) | SMILES | inhibition (Mus musculus [1]) | inhibition at 10 µM (Mus musculus [2]) | inhibition at 10 µM (Mus musculus [4]) | further results
1 |  | COc1ccc2[nH]cc(CCC(=O)Nc3ccncc3)c2c1 | inactive | 26% |  | 
2 | 10.1 µM | Cc1[nH]c2ccc(F)cc2c1CC(=O)Nc1ccncc1 | inactive |  |  | 
3 | 7.54 µM | Cc1c(CC(=O)Nc2ccncc2)c2cc(C(C)C)ccc2n1Cc1ccccc1 | inactive | 34% |  | 
4 | > 10 µM | Cc1[nH]c2ccc(Cl)cc2c1CC(=O)Nc1ccncc1 | inactive |  |  | 
5 |  | COc1ccc2c(c1)c(CC(=O)Nc1ccncc1)cn2-c1ccc(F)cc1 |  | 22% | 24% | 
6 | 0.23 µM | O=C(Cc1cn(Cc2ccc(F)cc2)c2ccc(Cl)cc12)Nc1ccncc1 | inactive | 54% |  | IC50 (Mus musculus [5]): 8.8 µM; IC50 (Mus musculus [6]): > 10 µM
7 |  | C[C@@H]1C[C@H]2[C@@H]3CCC4=CC(=O)C=C[C@]4(C)[C@@]3(F)[C@@H](O)C[C@]2(C)[C@@]1(O)C(=O)CO [DEXAMETHASONE] |  |  |  | IC50 (Mus musculus [7]): 0.0035 µM; IC50 (Mus musculus [6]): 0.0047 µM
8 |  | c1ccc(CN(CC2=NCCN2)c2ccccc2)cc1 [ANTAZOLINE] |  |  |  | IC50 (Rattus norvegicus [8]): 1.26 µM
9 | 2.8 µM | COc1ccc2c(c1)c(CC(=O)Nc1ccncc1)cn2Cc1ccccc1 |  | 38% | 33% | 
10 | 1.3 µM | O=C(CCc1cn(Cc2ccc(F)cc2)c2ccc(Cl)cc12)Nc1ccncc1 | inactive | 41% |  | 
11 | 3.9 µM | COc1ccc2c(c1)c(CCC(=O)Nc1ccncc1)cn2Cc1ccccc1 | inactive |  |  | 
12 | 0.38 µM | O=C(CCc1cn(Cc2ccc(F)cc2)c2ccc(F)cc12)Nc1ccncc1 | inactive | 37% |  | 
13 |  | O=C(Cc1cn(Cc2ccccc2)c2ccc(Cl)cc12)Nc1ccncc1 |  | 49% | 39% | 
14 | > 10 µM | COc1ccc2[nH]cc(CC(=O)Nc3ccncc3)c2c1 | inactive |  |  | 
15 | 4.5 µM | O=C(Cc1c[nH]c2ccc(Cl)cc12)Nc1ccncc1 | inactive |  |  | 
16 |  | Cc1c(CC(=O)Nc2ccncc2)c2cc(Cl)ccc2n1Cc1ccc(F)cc1 |  | 26% | 28% | 
17 | 1.46 µM | O=C(CCc1c[nH]c2ccc(Cl)cc12)Nc1ccncc1 |  | 25% | 26% | 
18 | 0.42 µM | O=C(CCc1cn(Cc2ccccc2)c2ccc(F)cc12)Nc1ccncc1 |  | 42% | 27% | 
19 | 5 µM | COc1ccc2c(c1)c(CC(=O)Nc1ccncc1)c(C)n2Cc1ccc(F)cc1 | inactive | 22% |  | 
20 | 0.4 µM | Cc1c(CC(=O)Nc2ccncc2)c2cc(F)ccc2n1Cc1ccc(F)cc1 |  | 61% | 49% | IC50 (Mus musculus [5]): 7.87 µM; IC50 (Mus musculus [6]): 10.2 µM
21 | 6.9 µM | Cc1c(CC(=O)Nc2ccncc2)c2cc(C(C)C)ccc2n1Cc1ccc(F)cc1 | inactive |  |  | 
22 |  | O=C(Cc1cn(-c2ccc(F)cc2)c2ccc(F)cc12)Nc1ccncc1 |  | 71% | 51% | IC50 (Mus musculus [5]): 4.56 µM; IC50 (Mus musculus [6]): 9.7 µM
23 | 4.92 µM | CC(C)c1ccc2[nH]cc(CC(=O)Nc3ccncc3)c2c1 |  | 29% | 33% | 

Row | IC50 (Rattus norvegicus [3]) | SMILES | inhibition (Mus musculus [1]) | inhibition at 10 µM (Mus musculus [2]) | inhibition at 10 µM (Mus musculus [4]) | further results
24 | 6.5 µM | COc1ccc(CCN2CCC(Nc3nc4ccccc4n3Cc3ccc(F)cc3)CC2)cc1 [ASTEMIZOLE] |  | 74% | 66% | IC50 (Mus musculus [5]): 3.3 µM; IC50 (Mus musculus [6]): 8 µM
25 | 5.34 µM | CC(C)c1ccc2c(c1)c(CCC(=O)Nc1ccncc1)cn2Cc1ccc(F)cc1 | inactive |  |  | 
26 | 0.33 µM | COc1ccc2c(CC(=O)Nc3ccncc3)cn(Cc3ccc(F)cc3)c2c1 |  | 76% | 51% | IC50 (Mus musculus [5]): 2.28 µM; IC50 (Mus musculus [6]): 9.8 µM
27 |  | COc1ccc2[nH]c(C)c(CC(=O)Nc3ccncc3)c2c1 | inactive |  |  | 
28 | 0.94 µM | O=C(Cc1cn(Cc2ccc(F)cc2)c2cc(O)ccc12)Nc1ccncc1 |  | 37% | 29% | 
29 | 3.12 µM | CC(C)c1ccc2[nH]cc(CCC(=O)Nc3ccncc3)c2c1 | inactive | 28% |  | 
30 |  | COc1ccc(CCN(C)CCCC(C#N)(c2ccc(OC)c(OC)c2)C(C)C)cc1OC (stereo not given) [VERAPAMIL] |  |  |  | IC50 (Rattus norvegicus [9]): 1.3 µM
31 | > 10 µM | O=C(Cc1c[nH]c2ccc(F)cc12)Nc1ccncc1 | inactive |  |  | 
32 |  | COc1ccc(CN(CCN(C)C)c2ccccn2)cc1 [PYRILAMINE] |  |  |  | IC50 (Rattus norvegicus [8]): 7.41 µM
33 | 0.016 µM | O=C(Cc1cn(Cc2ccc(F)cc2)c2ccccc12)Nc1ccncc1 |  | 100% | 63% | IC50 (Mus musculus [5]): 1.5 µM; IC50 (Mus musculus [6]): 8 µM; IC50 (Rattus norvegicus [9]): 0.021 µM; inhibition in vivo at 30 mg/kg (Cavia porcellus [10]): 28%; inhibition in vivo at 5 mg/kg (Cavia porcellus [11]): 41%; inhibition in vivo at 30 mg/kg (Cavia porcellus [12]): 35%; IC50 (Rattus norvegicus [8]): 0.25 µM; ED50 (Rattus norvegicus [13]): 0.46 mg/kg; inhibition at 100 µM (Cavia porcellus [14]): 36%; ED50 (Rattus norvegicus [15]): 0.005 mg/kg; inhibition in vivo at 10 mg/kg (Cavia porcellus [16]): 59%
34 | 0.74 µM | O=C(CCc1cn(Cc2ccccc2)c2ccc(Cl)cc12)Nc1ccncc1 | inactive |  |  | 
35 | 2.21 µM | O=C(CCc1c[nH]c2ccc(F)cc12)Nc1ccncc1 | inactive | 25% |  | 
36 | 0.48 µM | Cc1c(CC(=O)Nc2ccncc2)c2cc(F)ccc2n1Cc1ccccc1 | inactive | 41% |  | 
37 |  | CC(C)(C)c1ccc(C(O)CCCN2CCC(C(O)(c3ccccc3)c3ccccc3)CC2)cc1 (stereo not given) [TERFENADINE] |  |  |  | IC50 (Mus musculus [7]): 3.96 µM; IC50 (Mus musculus [6]): 4.95 µM
38 | 0.22 µM | O=C(CCc1cn(Cc2ccc(F)cc2)c2ccccc12)Nc1ccncc1 |  | 22% | 2.9% | 
39 | 0.302 µM | O=C(Cc1cn(-c2ccc(F)cc2)c2ccccc12)Nc1ccncc1 |  | 48% | 31% | 
40 | 2.8 µM | Cc1[nH]c2ccc(C(C)C)cc2c1CC(=O)Nc1ccncc1 | inactive |  |  | 
41 |  | CC(C)c1ccc2c(c1)c(CC(=O)Nc1ccncc1)cn2Cc1ccc(F)cc1 | inactive | 23% |  | 
42 |  | COc1ccc2c(c1)c(CCC(=O)Nc1ccncc1)cn2Cc1ccc(F)cc1 | inactive |  |  | 
43 |  | O=C(Cc1cn(Cc2ccc(F)cc2)c2ccc(F)cc12)Nc1ccncc1 | inactive | 43% |  | 
44 | 0.51 µM | O=C(CCCc1cn(Cc2ccc(F)cc2)c2ccccc12)Nc1ccncc1 |  | 42% | 31% | 
45 | 0.06 µM | O=C(Cc1cn(Cc2ccccc2)c2ccc(F)cc12)Nc1ccncc1 | inactive | 48% |  | 
46 | 6 µM | CC(C)c1ccc2c(c1)c(CCC(=O)Nc1ccncc1)cn2Cc1ccccc1 | inactive | 25% |  | 
